Screening data deposited in PubChem BioAssay by several laboratories.
Rows were chosen to be rich in hits. Some 5.7% of all compounds tested hit in one or more screens of this group.
CSC inhib: cancer stem cell viability inhibitors, primary screen, luminescence; cancer stem cell-like cells viability; inhibition, % at 7.5 µM; 1.1% of 300,000 active; AID 2717, 2010; in the data active means inhibition above about 75%; inconclusive means no clear call, values can overlap the other calls; tested in HMLE shEcad cells
T cruzi inh: inhibitors of intracellular T. cruzi growth, primary screen, luminescence, NIH3T3 host cells. T. cruzi beta-gal in NIH3T3, 90 h. inhibition, % (no concentration beside the values). 1.4% of 300,000 active;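 active means mean inhibition across valid replicates above about 55%, limit read from the data; inconclusive means mean below that limit but half or more replicates reach it; inactive means mean below it, under half of replicates reach it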;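 further: signal also drops with host cell toxicity which is not excluded here; higher percent means less beta-gal luminescence so fewer parasites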
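Incubation – ≥90 h infection period, 3 h prior cell attachment · System – NIH/3T3 fibroblasts plus reporter T. cruzi · Doses – compound pinned at 50 nL/well, DMSO · Read-out basis – percent inhibition of parasite-derived β-gal signal · Signal – luminescent β-galactosidase signal after 60 min lysis · Also added – 5000 T. cruzi trypomastigotes/well · Medium – Low-serum DMEM with 2% FBS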
SKKanGAS inh: S. pyogenes SKKanGAS growth inhibitors in kanamycin, primary screen, streptokinase expression inhibitor project, SKKanGAS strain, BacTiter-Glo luminescence. 6 h. inhibition, % at 7.5 µM. 1.3% of 300,000 active. AID 1662, 2009;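 active means mean replicate score, as percent of positive control median, at least 50; inconclusive means mean below 50 but one replicate at or above 50; inactive means mean and every replicate below 50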;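 further: strain carries kanamycin resistance gene driven by streptokinase promoter and grows in 40 µg/ml kanamycin; loss of luminescence reflects streptokinase promoter inhibition or plain growth inhibition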
Mdm2-MdmX inh: inhibitors of human Mdm2-MdmX association, primary screen, cell-based, luminescence, split luciferase, SaOS-2, uHTS; SaOS-2 split-luciferase Mdm2/MdmX complementation; inhibition, % at 8 µM; AID 485346, 2010; 3% of 330,000 active;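 active means inhibition of at least 50% at 8 µM in the primary screen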
Calb FLC: C. albicans growth inhibition with fluconazole, primary screen, CaCi-2 strain, Alamar Blue fluorescence. AID 1979, 2009. growth inhibition, % (test concentration not listed). C. albicans CaCi-2 (fluconazole-resistant clinical isolate) + fluconazole, 48 h. 0.57% of 300,000 active;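 active means growth inhibition above about 58% in most replicates, limit read from the data, passing the limit was not always enough; inconclusive means exactly half the replicates above a set limit; inactive means most replicates below a set limit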;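 further: all wells also contain fluconazole at 8 µg/ml as a sub-toxic cotreatment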
Beta cell apopt: inhibitors of cytokine-induced beta cell apoptosis, primary screen, luminescence; INS-1E cytokine-induced death, ATP luminescence, 48 h; percent of positive-control rescue, neutral wells zero; protection from apoptosis, % (no concentration beside the values); 0.8% of 300,000 active;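 active means Every replicate reaches about 75%, or at least half do and their mean reaches it too, limit read from the data; inconclusive means At least half of replicates reach the limit but their mean does not; inactive means Under half of replicates reach the limit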;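 further: higher means more ATP so stronger rescue from cytokine killing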
Mdm2-MdmX conf: Mdm2-MdmX complex disruptors, retested hits, confirmation, luminescence, single concentration. Mdm2-MdmX binding, luminescent assay. shares compounds with Mdm2-MdmX inh. 55% of 10,000 active. inhibition, % at 8 µM; in the data active means inhibition above about 40%
Full FLuc ctr: full-length luciferase signal inhibition, confirmation, counter-screen for Mdm2/MdmX interaction inhibitor project, cell-based, single concentration, SaOS-2; 77% of 6,200 active; SaOS-2 full-length luciferase counterscreen, luminescence; inhibition, % at 8 µM; shares compounds with Mdm2-MdmX inh;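 active means mean inhibition at 8 µM reaching about 37%, which flags the compound as non-specific, limit read from the data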;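 further: p53-null SaOS-2 cells with luciferase driven by a doxycycline-inducible promoter; compound on cells about two nights before reading with doxycycline added after day one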
Numbers stand for hits; . = inactive; ? = inconclusive; / = no result given.

SMILES	CSC inhib	T cruzi inh	SKKanGAS inh	Mdm2-MdmX inh	Calb FLC	Beta cell apopt	Mdm2-MdmX conf	others
COc1ccc(CC(=O)NNS(=O)(=O)c2cccc([N+](=O)[O-])c2)cc1OC	/	.	.	.	.	.	/
CCOC(=O)c1c(NC(=O)c2ccc(C)cc2)sc2c1CC(C)(C)NC2(C)C	.	.	.	93	.	/	47	Full FLuc ctr=96
Cn1c(CCN2CCN(c3ccccn3)CC2)nc2cc(NS(=O)(=O)c3ccccc3)ccc21	.	.	.	.	.	.	/
Cc1ccc(S(=O)(=O)NCC(=O)OCC(=O)N(CCC#N)c2ccccc2)cc1	/	/	/	.	/	.	/
COc1cc(/C=C(\C#N)c2nc3ccccc3[nH]2)cc(Br)c1OCc1ccc(F)cc1	.	.	.	75.0	.	.	.	Full FLuc ctr=39.2
CCN(CC(=O)NCc1cccs1)C(=O)COc1ccc(C(C)=O)cc1	.	/	/	.	/	.	/
CCC(C)[C@H](NC(=O)[C@@H]1CSC2c3ccccc3C(=O)N21)C(=O)NCc1ccco1 (some centres not stated)	.	.	.	.	.	.	/
COc1ccc2nc(Nc3nc(CSc4nc5ccccc5[nH]4)cc(=O)[nH]3)nc(C)c2c1	.	.	.	65	?	77	52	Full FLuc ctr=46
CN1CCN(c2ccc(NC(=O)c3ccc([N+](=O)[O-])o3)cc2Cl)CC1	.	.	.	64	.	.	50	Full FLuc ctr=.
CCOc1ccc(/C=C2/Sc3ccc(C(=O)NCC4CCCO4)cc3N(C)C2=O)cc1OC (configuration not stated)	.	.	.	.	.	.	/
CC(NC(=O)c1ccco1)C(=O)OCc1cccc(C(F)(F)F)c1 (configuration not stated)	.	/	/	.	/	.	/
O=c1c(C(c2nnnn2C2CCCCC2)N2CCCCC2)coc2ccc(Cl)cc12 (configuration not stated)	.	.	.	53	?	.	.
Cc1ccn2c(NC3CCCCC3)c(-c3cccc(SC4CCCCC4)c3)nc2c1	99.9	/	/	91.4	/	.	.
O=C(O)c1cc(NC(=O)c2cccc(F)c2)cc(NC(=O)c2cccc(F)c2)c1	.	.	.	.	.	.	/
Cc1cc(OCC(O)CN2CCc3ccccc3C2)ccc1Cl (configuration not stated)	.	.	.	.	.	.	/
